Activity calls are given as the source filed them. No rule for the calls is given here.
Experiments:
[1] = test system: BSC-1; experiment: Selectivity ratio, IC50 for bcNOS/IC50 for iNOS using vaccinia virus-induced system in BSC1 cells; type: cell-based; details: Homo sapiens
Method in brief: (§1)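 For each compound, the IC50 against bcNOS (b/i) or ecNOS (e/i) is divided by the iNOS IC50 from the same BSC-1 vaccinia system.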

[2] = Inhibition of tetracycline system-induced human NOS expressed in SF9 cells
Method in brief: (§2)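 SF9 cells carrying a tetracycline-induced system expressing one NOS isoform (iNOS, ecNOS or bcNOS); cellular NO formation inhibition measured, compounds up to 10 µM.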

[3] = target: Nitric oxide synthase, inducible (Rattus norvegicus) (UniProt Q06518); experiment: Activity against rat cerebellum iNOS upto 1 uM
Sequence of Nitric oxide synthase, inducible (Rattus norvegicus) (Q06518 whole entry): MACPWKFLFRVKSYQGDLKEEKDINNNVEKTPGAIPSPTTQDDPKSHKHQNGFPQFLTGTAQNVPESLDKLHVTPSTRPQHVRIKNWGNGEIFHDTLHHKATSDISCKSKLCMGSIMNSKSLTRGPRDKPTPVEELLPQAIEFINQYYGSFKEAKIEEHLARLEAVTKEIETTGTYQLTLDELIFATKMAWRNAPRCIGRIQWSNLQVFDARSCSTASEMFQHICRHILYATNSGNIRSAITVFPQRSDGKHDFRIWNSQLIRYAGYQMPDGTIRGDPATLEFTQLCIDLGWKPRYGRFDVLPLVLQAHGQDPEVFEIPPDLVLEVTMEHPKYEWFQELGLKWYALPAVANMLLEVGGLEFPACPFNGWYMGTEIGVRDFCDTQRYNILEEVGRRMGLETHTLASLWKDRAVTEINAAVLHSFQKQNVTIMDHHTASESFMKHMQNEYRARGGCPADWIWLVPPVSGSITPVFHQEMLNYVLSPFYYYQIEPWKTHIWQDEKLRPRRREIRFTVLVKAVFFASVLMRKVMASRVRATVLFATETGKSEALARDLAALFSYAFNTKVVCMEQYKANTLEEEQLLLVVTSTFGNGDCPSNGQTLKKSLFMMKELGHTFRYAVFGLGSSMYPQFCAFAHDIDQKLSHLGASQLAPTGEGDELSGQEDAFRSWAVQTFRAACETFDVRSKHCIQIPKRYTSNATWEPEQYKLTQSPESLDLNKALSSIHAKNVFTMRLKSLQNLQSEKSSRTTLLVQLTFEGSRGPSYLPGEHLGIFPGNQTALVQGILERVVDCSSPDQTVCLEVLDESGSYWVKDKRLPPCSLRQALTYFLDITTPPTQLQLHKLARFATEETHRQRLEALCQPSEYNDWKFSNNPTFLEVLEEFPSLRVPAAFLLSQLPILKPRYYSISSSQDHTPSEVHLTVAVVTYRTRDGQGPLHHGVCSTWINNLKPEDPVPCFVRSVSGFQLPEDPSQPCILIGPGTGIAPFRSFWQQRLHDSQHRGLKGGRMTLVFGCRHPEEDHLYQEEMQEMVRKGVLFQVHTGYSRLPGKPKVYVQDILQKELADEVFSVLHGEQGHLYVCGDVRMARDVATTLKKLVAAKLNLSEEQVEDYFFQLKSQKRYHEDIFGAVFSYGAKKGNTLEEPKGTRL

[4] = test system: Sf9; experiment: Selectivity ratio, IC50 for bcNOS/IC50 for iNOS using tetracycline-induced system in SF9 cells; type: cell-based; details: Homo sapiens; method in brief: as §2
[5] = test system: Sf9; experiment: Selectivity ratio, IC50 for ecNOS/IC50 for iNOS using tetracycline-induced system in SF9 cells; type: cell-based; details: Homo sapiens; method in brief: as §2
[6] = target: Nitric oxide synthase, inducible (Homo sapiens, UniProt P35228); experiment: Inhibition of cytokine-induced iNOS expressed in human A172 cells assessed as inhibition of NO formation; type: cell-based, A 172
Sequence of Nitric oxide synthase, inducible (P35228 whole entry): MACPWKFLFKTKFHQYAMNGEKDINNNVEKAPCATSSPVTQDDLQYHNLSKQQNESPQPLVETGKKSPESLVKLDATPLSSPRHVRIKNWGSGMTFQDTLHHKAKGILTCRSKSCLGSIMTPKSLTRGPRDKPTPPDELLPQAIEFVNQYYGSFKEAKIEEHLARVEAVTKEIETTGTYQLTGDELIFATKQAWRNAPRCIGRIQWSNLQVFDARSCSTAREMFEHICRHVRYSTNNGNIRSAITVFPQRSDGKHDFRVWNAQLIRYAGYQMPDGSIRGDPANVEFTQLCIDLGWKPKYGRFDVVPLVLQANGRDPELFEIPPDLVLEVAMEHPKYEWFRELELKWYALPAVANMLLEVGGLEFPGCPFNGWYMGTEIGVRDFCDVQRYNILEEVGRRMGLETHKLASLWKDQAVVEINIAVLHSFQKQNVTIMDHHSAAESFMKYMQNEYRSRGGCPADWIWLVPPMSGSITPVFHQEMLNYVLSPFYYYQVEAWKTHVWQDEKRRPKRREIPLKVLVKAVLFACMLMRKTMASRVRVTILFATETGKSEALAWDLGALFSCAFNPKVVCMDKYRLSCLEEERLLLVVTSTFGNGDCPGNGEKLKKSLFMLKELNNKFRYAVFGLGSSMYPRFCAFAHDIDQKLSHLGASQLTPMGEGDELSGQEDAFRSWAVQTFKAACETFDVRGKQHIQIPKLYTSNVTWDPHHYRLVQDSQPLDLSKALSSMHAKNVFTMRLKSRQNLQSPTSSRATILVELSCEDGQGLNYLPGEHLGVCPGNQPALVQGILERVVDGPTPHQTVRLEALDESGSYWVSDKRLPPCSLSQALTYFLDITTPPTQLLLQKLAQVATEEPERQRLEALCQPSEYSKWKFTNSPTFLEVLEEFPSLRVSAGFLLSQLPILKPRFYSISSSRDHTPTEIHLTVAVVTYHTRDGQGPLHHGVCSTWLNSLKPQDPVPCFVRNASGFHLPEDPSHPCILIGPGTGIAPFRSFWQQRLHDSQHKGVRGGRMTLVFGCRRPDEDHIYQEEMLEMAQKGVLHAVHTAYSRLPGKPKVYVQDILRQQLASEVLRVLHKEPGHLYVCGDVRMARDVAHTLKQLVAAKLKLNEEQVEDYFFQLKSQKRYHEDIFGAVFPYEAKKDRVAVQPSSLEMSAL

[7] = Inhibition of vaccinia virus system-induced human NOS expressed in BSC1 cells; type: cell-based; details: bsc-1
[8] = test system: BSC-1; experiment: Selectivity ratio, IC50 for ecNOS/IC50 for iNOS using vaccinia virus-induced system in BSC1 cells; type: cell-based; details: Homo sapiens; method in brief: as §1

| SMILES | Ratio IC50 [1] | IC50 [2] [nM] | Activity [3] | Ratio IC50 [4] | Ratio IC50 [5] | IC50 [6] [nM] | IC50 [7] [nM] | Ratio IC50 [8] |
| --- | --- | --- | --- | --- | --- | --- | --- | --- |
| Cc1cc(N2CCC[C@@H]2CC(=O)NCc2ccc3c(c2)OCO3)nc(-n2ccnc2)n1 | 8 | 4.5 | inactive | 27 | 91 | 0.12 | 5.9 | 1000 |
| CCc1cc(N2CCC[C@@H]2CC(=O)NCc2ccc3c(c2)OCO3)nc(-n2ccnc2)n1 | 15 | 7.1 | inactive | 18 | 65 | 0.13 | 7.5 | 7800 |
| O=C(NCCc1ccc2c(c1)OCO2)[C@H]1CCCN1c1ccnc(-n2ccnc2)n1 | 19 | 11 | inactive | 74 | 181 | 0.48 | 25 | > 2000 |
| CC(C)OC(=O)N1CCN(c2ccnc(-n3ccnc3)n2)C(CC(=O)NCc2ccc3c(c2)OCO3)C1 (centres undefined) | 4 | – | inactive | – | – | 1 | 24 | 800 |
| O=C(CC1CNCCN1c1ccnc(-n2ccnc2)n1)NCc1ccc2c(c1)OCO2 (centres undefined) | 7 | – | inactive | – | – | 0.55 | 70 | 1200 |
| O=C(CC1CN(C(=O)Oc2ccccc2)CCN1c1ccnc(-n2ccnc2)n1)NCc1ccc2c(c1)OCO2 (centres undefined) | 5 | – | inactive | – | – | 1.4 | 16 | 700 |
| O=C(CC1CCCCN1c1ccnc(-n2ccnc2)n1)NCc1ccc(F)cc1 (centres undefined) | 5 | – | inactive | – | – | 3 | 210 | 490 |
| CC(=O)N1CCN(c2ccnc(-n3ccnc3)n2)C(CC(=O)NCc2ccc3c(c2)OCO3)C1 (centres undefined) | 3 | – | inactive | – | – | 1 | 320 | > 10 |
| O=C(CC1CN(C(=O)OCc2ccccc2)CCN1c1ccnc(-n2ccnc2)n1)NCc1ccc2c(c1)OCO2 (centres undefined) | 7 | – | inactive | – | – | 0.8 | 18 | 660 |
| O=C(CC1CCCCN1c1cc(C(F)(F)F)nc(-n2ccnc2)n1)NCc1ccc2c(c1)OCO2 (centres undefined) | > 31 | – | inactive | – | – | 180 | 320 | > 310 |
| O=C(CC1CN(C(=O)COCc2ccccc2)CCN1c1ccnc(-n2ccnc2)n1)NCc1ccc2c(c1)OCO2 (centres undefined) | 11 | – | inactive | – | – | 0.5 | 28 | 1220 |
| O=C(CC1CCCCN1c1ccnc(-n2ccnc2)n1)NCc1ccc(C(F)(F)F)cc1 (centres undefined) | 3 | – | inactive | – | – | 150 | 260 | 70 |
| O=C(CC1CCCCN1c1nccc(-n2ccnc2)n1)NCc1ccc2c(c1)OCO2 (centres undefined) | 6 | – | inactive | – | – | 52 | 220 | > 500 |
| O=C(CC1CN(C(=O)Nc2ccccc2)CCN1c1ccnc(-n2ccnc2)n1)NCc1ccc2c(c1)OCO2 (centres undefined) | 3 | – | inactive | – | – | 0.87 | 25 | 350 |
| COc1ccc(CCNC(=O)CC2CCCCN2c2ccnc(-n3ccnc3)n2)cc1OC (centres undefined) | 1 | – | inactive | – | – | 12 | 680 | 120 |
| O=C(CC1CN(C(=O)NCc2ccccc2)CCN1c1ccnc(-n2ccnc2)n1)NCc1ccc2c(c1)OCO2 (centres undefined) | 4 | – | inactive | – | – | 0.96 | 72 | 490 |
| O=C(CC1CN(C(=O)c2ccco2)CCN1c1ccnc(-n2ccnc2)n1)NCc1ccc2c(c1)OCO2 (centres undefined) | 6 | – | inactive | – | – | 0.67 | 48 | 1000 |

From ChEMBL document CHEMBL1142952, “Design, synthesis, and activity of 2-imidazol-1-ylpyrimidine derived inducible nitric oxide synthase dimerization inhibitors” (J Med Chem, 2007)
